Source: ChEMBL document CHEMBL2417395, “Synthesis and biological evaluation of novobiocin analogues as potential heat shock protein 90 inhibitors” (Bioorg Med Chem, 2013)
Values belong to the compound of their own block, whether it stands above or below them. Active and inactive are the calls of the source. The calls are words filed in the database; no cut-off is given here.

Key:
Heat shock protein HSP90 [1] = target: T1, Heat shock protein HSP90 (Homo sapiens, UniProt P07900+P08238); test: Inhibition of HSP90 in human MCF7 cells assessed as depletion of total HER2 protein level at 50 uM after 18 hrs by Western blot analysis relative to control; type: cell-based
Procedure, shortened: (§1)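 MCF-7 cells at 70% confluence treated 18 h; floating plus trypsinized cells pooled, lysed in NP-40 buffer (pH 7.4) with protease/phosphatase inhibitors; 20 µg protein on 7.5% SDS-PAGE, nitrocellulose, milk block; probed for HER2 (2.0 µg/mL monoclonal) or HSP72, alkaline-phosphatase secondary, NBT/BCIP development; Ponceau S loading check.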

MCF7 [2] = test: Cytotoxicity against ER-positive human MCF7 cells expressing low level of HER2 after 3 days by MTT assay; type: functional, cell-based; conditions: MCF7, 72 h
Procedure, shortened: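 MCF-7 seeded 2,000 cells/well, serial dilutions added after 24 h, 72 h exposure; MTT at 500 µg/mL final, 3 h at 37 °C, formazan dissolved in DMSO, absorbance 570 nm minus 650 nm background. Triplicates, at least two experiments; IC50 = concentration cutting viable signal by 50% of DMSO control.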

Heat shock protein HSP90 [3] = target: T1, Heat shock protein HSP90; test: Inhibition of HSP90 in human SKBR3 cells assessed as depletion of cell surface HER2 protein level at 100 uM after 18 hrs by immunofluorescence-based flow cytometric analysis relative to control; conditions: SK-BR-3
Procedure, shortened: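 SKBR3 cells treated 18 h at 100 µM (controls: DMSO, GA 0.5 µM, NB 500 µM), trypsinized, blocked in goat serum/PBA (pH 7.6) on ice, anti-HER2 20 µg/mL 30 min then Alexa 488 secondary 2 µg/mL 20 min on ice; mean fluorescence intensity by flow cytometry, isotype antibody control.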

Heat shock protein HSP90 [4] = target: T1, Heat shock protein HSP90; test: Inhibition of HSP90 in human MCF7 cells assessed as depletion of cell surface HER2 protein level after 18 hrs by flow cytometry
SK-BR-3 [5] = test: Cytotoxicity against human SKBR3 cells assessed as growth inhibition at 100 uM after 18 hrs by capillary-based flow cytometric analysis; type: functional, cell-based
Procedure, shortened: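 Short-term viability: SKBR3 cells exposed overnight under the same conditions as the surface-HER2 screen, then stained with a DNA-staining viability reagent; viable cell number counted by capillary flow cytometry.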

SK-BR-3 [6] = test: Cytotoxicity against ER-negative human SKBR3 cells expressing high level of HER2 after 3 days by MTT assay; type: functional, cell-based; conditions: SK-BR-3, 72 h
Procedure, shortened: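 SKBR3 cells in RPMI 1640 with 10% FBS exposed to serial dilutions for 3 days; MTT dye-reduction read-out of relative viable cell number. IC50 taken as concentration giving 50% reduction versus DMSO-treated cells.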

Heat shock protein HSP90 [7] = target: T1, Heat shock protein HSP90; test: Inhibition of HSP90 in human SKBR3 cells assessed as aggregation of intracellular HER2 at 25 uM after 18 hrs by DAPI staining-based immunofluorescence microscopic analysis; type: cell-based; conditions: SK-BR-3
Procedure, shortened: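 SKBR3 in chamber slides adhered overnight, treated 18 h, fixed 4% paraformaldehyde, permeabilized 1% Triton X-100, goat-serum block; anti-HER2 (20 µg/mL) then Alexa Fluor 488 secondary (2 µg/mL) on ice, DAPI nuclear counterstain; imaged at 160× with identical exposures. GA 0.5 µM positive control.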

SK-BR-3 [8] = test: Cell cycle arrest in human SKBR3 cells assessed as accumulation at subG1 phase after 48 hrs by flow cytometric analysis; type: functional, cell-based
Heat shock protein HSP90 [9] = target: T1, Heat shock protein HSP90; test: Inhibition of HSP90 in human MCF7 cells assessed as depletion of total HER2 protein level at 12.5 to 25 uM after 18 hrs by Western blot analysis; type: cell-based; procedure, shortened: as §1
Mus musculus = species on record: Mus musculus; test: Inhibition of HSP90 in mouse 3T3-Y9-B12 cells assessed as activation of HSF1 at 0.78 to 25 uM after overnight incubation by GFP reporter gene assay relative to control; type: cell-based
Procedure, shortened: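 3T3-Y9-B12 mouse fibroblasts carrying a GFP gene under a minimal heat-shock element; near-confluent monolayers given serial dilutions in triplicate wells overnight, DMSO ≤0.25% vehicle, GA 0.5 µM positive control; after PBS wash, fluorescence at 485/525 nm, normalized to DMSO.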

SK-BR-3 [10] = test: Cell cycle arrest in human SKBR3 cells assessed as accumulation at G0/G1 phase at 12.5 uM after 48 hrs by flow cytometric analysis (reference value: 54 +/- 2%); type: functional
MCF7 [11] = test: Induction of HSP70 in human MCF7 cells by Western blot analysis; type: cell-based; procedure, shortened: as §1
SK-BR-3 [12] = test: Cell cycle arrest in human SKBR3 cells assessed as accumulation at G0/G1 phase at 25 uM after 48 hrs by flow cytometric analysis (reference value: 54 +/- 2%); type: functional
Oryctolagus cuniculus [13] = species on record: Oryctolagus cuniculus; test: Inhibition of HSP90 in rabbit reticulocyte lysate assessed as inhibition of heat-denatured luciferase refolding at 100 uM by luminescence plate reader analysis; conditions: TDE = time-dependent effect
Procedure, shortened: (§2)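 Rabbit reticulocyte lysate with ATP regeneration (10 mM phosphocreatine, 1 mM ATP, 17.5 IU creatine kinase) preincubated with compound 20 min on ice; firefly luciferase (100 nM) heat-denatured 40 °C 8 min, diluted 10-fold into lysate; 28 °C, triplicate aliquots luminescence-read at 0, 15, 30, 60 min; mean RLU or % of DMSO.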

SK-BR-3 [14] = test: Cell cycle arrest in human SKBR3 cells assessed as accumulation at subG1 phase at 25 uM after 48 hrs by flow cytometric analysis (reference value: 7 +/- 1%); type: functional
SK-BR-3 [15] = test: Cell cycle arrest in human SKBR3 cells assessed as accumulation at G2/M phase at 12.5 uM after 48 hrs by flow cytometric analysis (reference value: 21 +/- 1%); type: functional
SK-BR-3 [16] = test: Cell cycle arrest in human SKBR3 cells assessed as accumulation at S phase at 12.5 uM after 48 hrs by flow cytometric analysis (reference value: 19 +/- 6%); type: functional
Oryctolagus cuniculus [17] = species on record: Oryctolagus cuniculus; test: Inhibition of HSP90 in rabbit reticulocyte lysate assessed as inhibition of heat-denatured luciferase refolding after 30 mins by luminescence plate reader analysis; procedure, shortened: as §2
SK-BR-3 [18] = test: Cell cycle arrest in human SKBR3 cells assessed as accumulation at subG1 phase at 12.5 to 25 uM by flow cytometric analysis; type: functional, cell-based; conditions: TDE = time-dependent effect
SK-BR-3 [19] = test: Cell cycle arrest in human SKBR3 cells assessed as accumulation at subG1 phase at 12.5 uM after 48 hrs by flow cytometric analysis (reference value: 7 +/- 1%); type: functional
SK-BR-3 [20] = test: Cell cycle arrest in human SKBR3 cells assessed as accumulation at S phase at 25 uM after 48 hrs by flow cytometric analysis (reference value: 19 +/- 6%); type: functional
SK-BR-3 [21] = test: Cell cycle arrest in human SKBR3 cells assessed as accumulation at G2/M phase at 25 uM after 48 hrs by flow cytometric analysis (reference value: 21 +/- 1%); type: functional

inhibition (Heat shock protein HSP90 [1]): 50%
inhibition (Heat shock protein HSP90 [3]): 40%
EC50 (Heat shock protein HSP90 [4]): 41 µM
Compound: COc1ccc(C(=O)Nc2c(OC)c3ccc(O[C@@H]4OC(C)(C)[C@H](OC)[C@@H](O)[C@H]4O)c(C)c3oc2=O)cc1CC=C(C)C
IC50 (MCF7 [2]): 19 µM
growth inhibition (GI) (SK-BR-3 [5]): Active
IC50 (SK-BR-3 [6]): 25 µM

inhibition (Heat shock protein HSP90 [3]): 40%
EC50 (Heat shock protein HSP90 [4]): > 50 µM
Compound: CO[C@@H]1[C@@H](OC(=O)c2ccc(C)[nH]2)[C@@H](O)[C@H](Oc2ccc3c(O)c(NC(=O)c4cc5ccccc5[nH]4)c(=O)oc3c2C)OC1(C)C
growth inhibition (GI) (SK-BR-3 [5]): Active

inhibition (Heat shock protein HSP90 [7]): Active
inhibition (Heat shock protein HSP90 [1]): 50%
inhibition (Heat shock protein HSP90 [9]): Active
inhibition (Heat shock protein HSP90 [3]): 40%
inhibition (Oryctolagus cuniculus [13]): tde
EC50 (Heat shock protein HSP90 [4]): 20 µM
inhibition (Oryctolagus cuniculus [17]): Dose-dependent effect
Compound: CO[C@@H]1[C@@H](OC(N)=O)[C@@H](O)[C@H](Oc2ccc3cc(NC(=O)c4cc5ccccc5[nH]4)c(=O)oc3c2C)OC1(C)C
Activity (SK-BR-3 [8]): Dose-dependent effect
IC50 (MCF7 [2]): 6 µM
fold change (FC) (Mus musculus): < 2
Activity (SK-BR-3 [10]): 58%
Activity (MCF7 [11]): Active
Activity (SK-BR-3 [12]): 56%
Activity (SK-BR-3 [14]): 29%
Activity (SK-BR-3 [15]): 18%
growth inhibition (GI) (SK-BR-3 [5]): Active
Activity (SK-BR-3 [16]): 17%
Activity (SK-BR-3 [18]): tde
Activity (SK-BR-3 [19]): 8%
Activity (SK-BR-3 [20]): 10%
IC50 (SK-BR-3 [6]): 10 µM
Activity (SK-BR-3 [21]): 10%
